Assay results published in ChEMBL document CHEMBL1156332, “Polysubstituted pyrazoles, part 6. Synthesis of some 1-(4-chlorophenyl)-4-hydroxy-1H-pyrazol-3-carbonyl derivatives linked to nitrogenous heterocyclic ring systems as potential antitumor agents” (2010).

Assays:
Format in all cases: functional
CCRF-CEM = experiment: Growth inhibition of human CCRF-CEM cells after 48 hrs by sulforhodamine B assay
Method in brief: (§1)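 NCI 60-line panel, five concentrations (0.01–100 µM) from DMSO stock diluted in medium with gentamicin. Cells were plated 24 h before dosing, with time-zero plates fixed at drug addition, then exposed 48 h at 37 °C, 5% CO₂. Adherent cells were fixed with cold TCA (10% final) and suspension cells with 16% TCA. Staining used 0.4% SRB, solubilised in 10 mM Tris and read at 515 nm. GI₅₀ was taken from log concentration–% growth curves.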

HT-29 = experiment: Growth inhibition of human HT-29 cells after 48 hrs by sulforhodamine B assay; settings: HT-29, 48 h; method in brief: as §1
HOP-62 = experiment: Growth inhibition of human HOP62 cells after 48 hrs by sulforhodamine B assay; settings: HOP-62, 48 h; method in brief: as §1
[1] = Cytotoxicity against human breast cancer cells after 48 hrs by sulforhodamine B assay; settings: Cancer cell lines
Method in brief: (§2)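 NCI five-dose screen: about 60 human tumour lines grouped into nine subpanels were plated and incubated 24 h before dosing. Compounds went in as DMSO stock and were diluted in medium to five final concentrations (0.01–100 µM). Exposure was 48 h continuous at 37 °C, 5% CO₂, followed by TCA fixation and SRB staining read at 515 nm. Per-line GI₅₀, TGI and LC₅₀ came from log concentration–% growth curves, averaged per subpanel as MG-MID.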

SW-620 = experiment: Growth inhibition of human SW620 cells after 48 hrs by sulforhodamine B assay; settings: SW-620, 48 h
Method in brief: (§3)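 Adherent lines plated and held 24 h at 37 °C, 5% CO2, 100% humidity; time-zero plates TCA-fixed at drug addition. Drugs from DMSO stocks were made into five concentrations by 10-fold or half-log serial dilution and applied for 48 h continuous exposure. Cells were fixed with cold TCA (10% final) for 60 min at 4 °C, then stained with 0.4% SRB in 1% acetic acid for 10 min. Dye was solubilized in 10 mM Tris base and read at 515 nm. GI50 was taken from log concentration–growth curves.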

[2] = Cytotoxicity against human renal cancer cells after 48 hrs by sulforhodamine B assay; settings: Cancer cell lines; method in brief: as §2
[3] = Cytotoxicity against human ovarian cancer cells after 48 hrs by sulforhodamine B assay; settings: Cancer cell lines; method in brief: as §2
[4] = Cytotoxicity against human prostate cancer cells after 48 hrs by sulforhodamine B assay; settings: Cancer cell lines; method in brief: as §2
IGROV-1 = experiment: Growth inhibition of human IGROV1 cells after 48 hrs by sulforhodamine B assay; settings: IGROV-1, 48 h; method in brief: as §1
MCF7 = experiment: Growth inhibition of human MCF7 cells after 48 hrs by sulforhodamine B assay; settings: MCF7, 48 h; method in brief: as §1
TK-10 = experiment: Growth inhibition of human TK10 cells after 48 hrs by sulforhodamine B assay; settings: TK-10, 48 h; method in brief: as §3
SK-OV-3 = experiment: Growth inhibition of human SKOV3 cells after 48 hrs by sulforhodamine B assay; settings: SK-OV-3, 48 h; method in brief: as §3
KM12 = experiment: Growth inhibition of human KM12 cells after 48 hrs by sulforhodamine B assay; settings: KM12, 48 h; method in brief: as §1
ACHN = experiment: Growth inhibition of human ACHN cells after 48 hrs by sulforhodamine B assay; method in brief: as §1
NCI-H23 = experiment: Growth inhibition of human NCI-H23 cells after 48 hrs by sulforhodamine B assay; settings: NCI-H23, 48 h; method in brief: as §1
NCI-H460 = experiment: Growth inhibition of human NCI-H460 cells after 48 hrs by sulforhodamine B assay; settings: NCI-H460, 48 h; method in brief: as §1
SF-268 = experiment: Growth inhibition of human SF268 cells after 48 hrs by sulforhodamine B assay; settings: SF-268, 48 h; method in brief: as §1
HCT-116 = experiment: Growth inhibition of human HCT116 cells after 48 hrs by sulforhodamine B assay; settings: HCT-116, 48 h; method in brief: as §1
786-0 = experiment: Growth inhibition of human 786-0 cells after 48 hrs by sulforhodamine B assay; settings: 786-0, 48 h; method in brief: as §1
[5] = Cytotoxicity against human CNS cancer cells after 48 hrs by sulforhodamine B assay; settings: Cancer cell lines; method in brief: as §2
T47D = experiment: Growth inhibition of human T47D cells after 48 hrs by sulforhodamine B assay; method in brief: as §3
SK-MEL-5 = experiment: Growth inhibition of human SK-MEL-5 cells after 48 hrs by sulforhodamine B assay; settings: SK-MEL-5, 48 h; method in brief: as §3
NCI-H522 = experiment: Growth inhibition of human NCI-H522 cells after 48 hrs by sulforhodamine B assay; settings: NCI-H522, 48 h; method in brief: as §1
HCT-15 = experiment: Growth inhibition of human HCT15 cells after 48 hrs by sulforhodamine B assay; settings: HCT-15, 48 h; method in brief: as §1
OVCAR-8 = experiment: Growth inhibition of human OVCAR8 cells after 48 hrs by sulforhodamine B assay; settings: OVCAR-8, 48 h; method in brief: as §1
HOP-92 = experiment: Growth inhibition of human HOP92 cells after 48 hrs by sulforhodamine B assay; settings: HOP-92, 48 h; method in brief: as §1
MDA-MB-468 = experiment: Growth inhibition of human MDA-MB-468 cells after 48 hrs by sulforhodamine B assay; settings: MDA-MB-468, 48 h; method in brief: as §1
M14 = experiment: Growth inhibition of human M14 cells after 48 hrs by sulforhodamine B assay; settings: M14, 48 h; method in brief: as §1
SNB-75 = experiment: Growth inhibition of human SNB75 cells after 48 hrs by sulforhodamine B assay; settings: SNB-75, 48 h; method in brief: as §3
SF-539 = experiment: Growth inhibition of human SF539 cells after 48 hrs by sulforhodamine B assay; settings: SF-539, 48 h; method in brief: as §3
[6] = Cytotoxicity against human lung cancer cells after 48 hrs by sulforhodamine B assay; settings: Cancer cell lines; method in brief: as §2
HCC 2998 = experiment: Growth inhibition of human HCC2998 cells after 48 hrs by sulforhodamine B assay; settings: HCC 2998, 48 h; method in brief: as §1
[7] = Growth inhibition of human Hs 578T cells after 48 hrs by sulforhodamine B assay; method in brief: as §1
A498 = experiment: Growth inhibition of human A498 cells after 48 hrs by sulforhodamine B assay; settings: A498, 48 h; method in brief: as §1
UACC-62 = experiment: Growth inhibition of human UACC62 cells after 48 hrs by sulforhodamine B assay; settings: UACC-62, 48 h; method in brief: as §3
U-251 = experiment: Growth inhibition of human U251 cells after 48 hrs by sulforhodamine B assay; settings: U-251, 48 h; method in brief: as §3
UO-31 = experiment: Growth inhibition of human UO31 cells after 48 hrs by sulforhodamine B assay; settings: UO-31, 48 h; method in brief: as §3
BT-549 = experiment: Growth inhibition of human BT549 cells after 48 hrs by sulforhodamine B assay; settings: BT-549, 48 h; method in brief: as §1
CAKI-1 = experiment: Growth inhibition of human Caki1 cells after 48 hrs by sulforhodamine B assay; settings: CAKI-1, 48 h; method in brief: as §1
COLO 205 = experiment: Growth inhibition of human COLO205 cells after 48 hrs by sulforhodamine B assay; settings: COLO 205, 48 h; method in brief: as §1
RPMI-8226 = experiment: Growth inhibition of human RPMI8226 cells after 48 hrs by sulforhodamine B assay; settings: RPMI-8226, 48 h; method in brief: as §1

## N#Cc1cnn(C(=O)c2nn(-c3ccc(Cl)cc3)cc2O)c1N
CCRF-CEM
  GI50: 280 nM
HT-29
  GI50: 1190 nM
HOP-62
  GI50: 340 nM
[1]
  GI50: 430 nM
  LC50: 64300 nM
  TGI: 14400 nM
SW-620
  GI50: 520 nM
[2]
  GI50: 360 nM
  LC50: 75000 nM
  TGI: 8990 nM
[3]
  GI50: 500 nM
  LC50 (50% lethal concentration): 88500 nM
  TGI: 19600 nM
[4]
  GI50: 450 nM
  TGI: 13400 nM
IGROV-1
  GI50: 360 nM
MCF7
  GI50: 360 nM
TK-10
  GI50: 280 nM
SK-OV-3
  GI50: 520 nM
KM12
  GI50: 380 nM
ACHN
  GI50: 320 nM
NCI-H23
  GI50: 370 nM
NCI-H460
  GI50: 190 nM
SF-268
  GI50: 460 nM
HCT-116
  GI50: 260 nM
786-0
  GI50: 660 nM
[5]
  GI50: 320 nM
  LC50: 74700 nM
  TGI: 23100 nM
T47D
  GI50: 300 nM
SK-MEL-5
  GI50: 480 nM
NCI-H522
  GI50: 210 nM
HCT-15
  GI50: 340 nM
OVCAR-8
  GI50: 480 nM
HOP-92
  GI50: 400 nM
MDA-MB-468
  GI50: 950 nM
M14
  GI50: 480 nM
SNB-75
  GI50: 250 nM
SF-539
  GI50: 320 nM
[6]
  GI50: 320 nM
  LC50 (concentration causing 50% net cell kill): 69400 nM
  TGI: 10800 nM
HCC 2998
  GI50: 650 nM
[7]
  GI50: 190 nM
A498
  GI50: 170 nM
UACC-62
  GI50: 300 nM
U-251
  GI50: 290 nM
UO-31
  GI50: 300 nM
BT-549
  GI50: 290 nM
CAKI-1
  GI50: 280 nM
COLO 205
  GI50: 910 nM
RPMI-8226
  GI50: 210 nM

## CC1=NN(C(=O)c2nn(-c3ccc(Cl)cc3)cc2O)C(=O)C1
CCRF-CEM
  GI50: 420 nM
HT-29
  GI50: 6160 nM
HOP-62
  GI50: 1330 nM
[1]
  GI50: 2020 nM
  TGI: 90100 nM
SW-620
  GI50: 3410 nM
[2]
  GI50: 1670 nM
  TGI: 77000 nM
[3]
  GI50: 1740 nM
  TGI: 83800 nM
[4]
  GI50: 5220 nM
IGROV-1
  GI50: 510 nM
MCF7
  GI50: 3610 nM
TK-10
  GI50: 790 nM
SK-OV-3
  GI50: 1530 nM
KM12
  GI50: 2270 nM
ACHN
  GI50: 880 nM
NCI-H23
  GI50: 2900 nM
NCI-H460
  GI50: 370 nM
SF-268
  GI50: 490 nM
HCT-116
  GI50: 680 nM
786-0
  GI50: 6450 nM
[5]
  GI50: 1090 nM
  TGI: 79600 nM
T47D
  GI50: 2660 nM
SK-MEL-5
  GI50: 1700 nM
NCI-H522
  GI50: 2840 nM
HCT-15
  GI50: 680 nM
OVCAR-8
  GI50: 1490 nM
HOP-92
  GI50: 3670 nM
MDA-MB-468
  GI50: 4570 nM
M14
  GI50: 1780 nM
SNB-75
  GI50: 530 nM
SF-539
  GI50: 1700 nM
[6]
  GI50: 1820 nM
  TGI: 78200 nM
HCC 2998
  GI50: 3670 nM
[7]
  GI50: 280 nM
A498
  GI50: 450 nM
UACC-62
  GI50: 1800 nM
U-251
  GI50: 410 nM
UO-31
  GI50: 670 nM
BT-549
  GI50: 650 nM
CAKI-1
  GI50: 1060 nM
COLO 205
  GI50: 4810 nM
RPMI-8226
  GI50: 1660 nM

## Cc1c2c(nn1C(=O)c1nn(-c3ccc(Cl)cc3)cc1O)-c1ccccc1CC2
CCRF-CEM
  GI50: 57 nM
HT-29
  GI50: 241 nM
HOP-62
  GI50: 44 nM
[1]
  GI50: 82 nM
  TGI: 91700 nM
SW-620
  GI50: 360 nM
[2]
  GI50: 92 nM
  TGI: 67700 nM
[3]
  GI50: 115 nM
  TGI: 83600 nM
[4]
  GI50: 44 nM
IGROV-1
  GI50: 43 nM
MCF7
  GI50: 121 nM
TK-10
  GI50: 33 nM
SK-OV-3
  GI50: 160 nM
KM12
  GI50: 70 nM
ACHN
  GI50: 48 nM
NCI-H23
  GI50: 41 nM
NCI-H460
  GI50: 28 nM
SF-268
  GI50: 48 nM
HCT-116
  GI50: 34 nM
786-0
  GI50: 319 nM
[5]
  GI50: 36 nM
  TGI: 69100 nM
T47D
  GI50: 59 nM
SK-MEL-5
  GI50: 370 nM
NCI-H522
  GI50: 55 nM
HCT-15
  GI50: 52 nM
OVCAR-8
  GI50: 53 nM
HOP-92
  GI50: 52 nM
MDA-MB-468
  GI50: 262 nM
M14
  GI50: 96 nM
SNB-75
  GI50: 29 nM
SF-539
  GI50: 41 nM
[6]
  GI50: 47 nM
  TGI: 68100 nM
HCC 2998
  GI50: 502 nM
[7]
  GI50: 21 nM
A498
  GI50: 24 nM
UACC-62
  GI50: 51 nM
U-251
  GI50: 31 nM
UO-31
  GI50: 99 nM
BT-549
  GI50: 29 nM
CAKI-1
  GI50: 127 nM
COLO 205
  GI50: 291 nM
RPMI-8226
  GI50: 38 nM
